Experimental data as given in ChEMBL document CHEMBL5608187, “Discovery of pyridoquinoxaline-based new P-gp inhibitors as coadjutant against Multi Drug Resistance in cancer” (Eur J Med Chem, 2024).

How the values were obtained:
Format in all cases: cell-based
[1] = target: T1, ATP-dependent translocase ABCB1 (Homo sapiens, UniProt P08183); experiment: Inhibition of P-gp in human A498 cells assessed as increase in green fluorescence intensity at 0.1 to 10 uM incubated for 15 mins followed by incubation with EFFLUX-ID Green Detection Reagent and Hoeschst-33342 dye and measured after 30 mins by fluorescence analysis; settings: a498, 0.25 h, dose 0.1-10 µM
T1 sequence (P08183 whole entry): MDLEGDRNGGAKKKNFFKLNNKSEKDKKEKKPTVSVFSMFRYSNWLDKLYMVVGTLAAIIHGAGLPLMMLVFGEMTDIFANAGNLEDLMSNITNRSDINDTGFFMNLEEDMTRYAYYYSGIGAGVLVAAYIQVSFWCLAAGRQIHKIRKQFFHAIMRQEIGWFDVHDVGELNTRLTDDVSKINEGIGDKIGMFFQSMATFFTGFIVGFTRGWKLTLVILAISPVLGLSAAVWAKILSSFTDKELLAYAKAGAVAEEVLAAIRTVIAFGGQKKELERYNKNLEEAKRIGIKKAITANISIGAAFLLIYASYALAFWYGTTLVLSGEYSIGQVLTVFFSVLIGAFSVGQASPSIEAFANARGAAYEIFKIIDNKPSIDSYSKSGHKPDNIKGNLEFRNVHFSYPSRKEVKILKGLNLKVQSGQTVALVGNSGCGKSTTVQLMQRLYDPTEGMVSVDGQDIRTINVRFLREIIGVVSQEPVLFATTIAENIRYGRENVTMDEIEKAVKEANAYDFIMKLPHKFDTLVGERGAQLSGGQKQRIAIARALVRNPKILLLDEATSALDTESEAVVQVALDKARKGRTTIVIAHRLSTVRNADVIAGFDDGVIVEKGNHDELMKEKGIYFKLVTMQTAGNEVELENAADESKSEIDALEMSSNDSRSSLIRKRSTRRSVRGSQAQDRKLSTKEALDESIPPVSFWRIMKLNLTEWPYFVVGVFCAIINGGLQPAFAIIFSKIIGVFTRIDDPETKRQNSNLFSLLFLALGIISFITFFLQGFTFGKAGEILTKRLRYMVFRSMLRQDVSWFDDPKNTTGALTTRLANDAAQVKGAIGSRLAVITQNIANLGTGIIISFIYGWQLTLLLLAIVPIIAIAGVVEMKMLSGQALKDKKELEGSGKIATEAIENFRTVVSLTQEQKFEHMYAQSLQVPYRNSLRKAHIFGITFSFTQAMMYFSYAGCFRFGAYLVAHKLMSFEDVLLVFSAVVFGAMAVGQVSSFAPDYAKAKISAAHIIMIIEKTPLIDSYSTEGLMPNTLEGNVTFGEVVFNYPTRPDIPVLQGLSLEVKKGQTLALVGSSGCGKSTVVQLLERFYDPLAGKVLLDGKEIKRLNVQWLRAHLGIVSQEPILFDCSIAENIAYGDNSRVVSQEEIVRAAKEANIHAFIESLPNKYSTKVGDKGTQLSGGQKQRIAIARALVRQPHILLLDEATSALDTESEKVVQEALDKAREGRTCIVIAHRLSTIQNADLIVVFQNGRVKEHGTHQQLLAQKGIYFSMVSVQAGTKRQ
How it was run: (§1)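 5000 cells/well in phenol-red-free medium plated 24 h before; compounds 0.1, 1, 10 µM for 15 min, then EFLUXX-ID Green reagent (1:200) plus Hoechst-33342 1 µg/mL, 30 min 37 °C. Widefield imaging; median green intensity from 250 cells per well normalized to untreated wells. Mean ± SD of three wells; one-tailed t-test.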

[2] = target: T1, ATP-dependent translocase ABCB1; experiment: Inhibition of P-gp in human CAKI-2 cells assessed as increase in green fluorescence intensity at 0.1 to 10 uM incubated for 15 mins followed by incubation with EFFLUX-ID Green Detection Reagent and Hoeschst-33342 dye and measured after 30 mins by fluorescence analysis; settings: caki-2, 0.25 h, dose 0.1-10 µM; how it was run: as §1
[3] = target: T1, ATP-dependent translocase ABCB1; experiment: Inhibition of P-gp in human HCT-15 cells assessed as increase in green fluorescence intensity at 0.1 to 10 uM incubated for 15 mins followed by incubation with EFFLUX-ID Green Detection Reagent and Hoeschst-33342 dye and measured after 30 mins by fluorescence analysis; settings: hct-15, 0.25 h, dose 0.1-10 µM; how it was run: as §1
[4] = target: T1, ATP-dependent translocase ABCB1; experiment: Inhibition of P-gp in human HT1197 cells assessed as increase in green fluorescence intensity at 0.1 to 10 uM incubated for 15 mins followed by incubation with EFFLUX-ID Green Detection Reagent and Hoeschst-33342 dye and measured after 30 mins by fluorescence analysis; settings: ht1197, 0.25 h, dose 0.1-10 µM; how it was run: as §1

`COc1ccc(NC(=O)c2cc(Cl)ccc2OCc2nc3cc4cccnc4cc3nc2COc2ccc(Cl)cc2C(=O)Nc2ccc(OC)cc2)cc1` was tested, and the “inhibition (INH)” value [1] was “Not Active”, the “inhibition (INH)” value [2] was “Active” and the “inhibition (INH)” value [3] was “Active”. For the same compound, the “inhibition (INH)” value [4] was “Active”.
`COC(=O)c1ccc(OCc2nc3cc4cccnc4cc3nc2COc2ccc(C(=O)OC)cc2OC)c(OC)c1` was tested, and the “inhibition (INH)” value [1] was “Not Active”, the “inhibition (INH)” value [2] was “Active” and the “inhibition (INH)” value [3] was “Active”. For the same compound, the “inhibition (INH)” value [4] was “Active”.
`COc1cc(NC(=O)c2cc(Cl)ccc2OCc2nc3cc4cccnc4cc3nc2COc2ccc(Cl)cc2C(=O)Nc2cc(OC)c(OC)c(OC)c2)cc(OC)c1OC` was tested, and the “inhibition (INH)” value [1] was “Not Active”, the “inhibition (INH)” value [2] was “Active” and the “inhibition (INH)” value [3] was “Active”. For the same compound, the “inhibition (INH)” value [4] was “Active”.
For `O=C(Nc1ccc(Cl)c(Cl)c1)c1ccccc1OCc1nc2cc3cccnc3cc2nc1COc1ccccc1C(=O)Nc1ccc(Cl)c(Cl)c1`, the “inhibition (INH)” value [1] was “Not Active”, the “inhibition (INH)” value [2] was “Active” and the “inhibition (INH)” value [3] was “Active”. For the same compound, the “inhibition (INH)” value [4] was “Active”.
For `COc1cc(NC(=O)c2cc(Cl)ccc2OCc2nc3cc4cccnc4cc3nc2COc2ccc(Cl)cc2C(=O)Nc2cc(OC)cc(OC)c2)cc(OC)c1`, the “inhibition (INH)” value [1] was “Not Active”, the “inhibition (INH)” value [2] was “Active” and the “inhibition (INH)” value [3] was “Active”. For the same compound, the “inhibition (INH)” value [4] was “Active”.
In the case of `N#Cc1ccc(OCc2nc3cc4cccnc4cc3nc2COc2ccc(C#N)cc2)cc1`, the “inhibition (INH)” value [1] is reported as “Not Active”, the “inhibition (INH)” value [2] is reported as “Active” and the “inhibition (INH)” value [3] is reported as “Active”. The “inhibition (INH)” value [4] was “Active”.
For `COc1ccc(NC(=O)c2ccccc2OCc2nc3cc4cccnc4cc3nc2COc2ccccc2C(=O)Nc2ccc(OC)cc2)cc1`, the “inhibition (INH)” value [1] was “Not Active”, the “inhibition (INH)” value [2] was “Active” and the “inhibition (INH)” value [3] was “Active”. For the same compound, the “inhibition (INH)” value [4] was “Active”.
With `COC(=O)c1ccccc1SCc1nc2cc3cccnc3cc2nc1CSc1ccccc1C(=O)OC` the “inhibition (INH)” value [1] was “Not Active”, the “inhibition (INH)” value [2] was “Active” and the “inhibition (INH)” value [3] was “Active”. The “inhibition (INH)” value [4] was “Active”.
